≈ marks a conversion by molar mass, not a printed value.
Assays:
Assay type in all cases: functional
Staphylococcus aureus [1] = test: Antibacterial activity against methicillin-sensitive Staphylococcus aureus ATCC 6538 measured after overnight incubation by broth double-dilution method
Procedure, shortened: (§1)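 MIC by broth double-dilution in liquid Mueller-Hinton medium. Values are reported in µg/mL.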

Staphylococcus aureus [2] = test: Antibacterial activity against methicillin-sensitive Staphylococcus aureus ATCC 25923 measured after overnight incubation by broth double-dilution method; procedure, shortened: as §1
Staphylococcus aureus [3] = test: Antibacterial activity against methicillin-sensitive Staphylococcus aureus ATCC 29213 measured after overnight incubation by broth double-dilution method; procedure, shortened: as §1
Staphylococcus aureus [4] = test: Antibacterial activity against methicillin-resistant Staphylococcus aureus ATCC 33591 measured after overnight incubation by broth double-dilution method; procedure, shortened: as §1
Staphylococcus aureus [5] = test: Antibacterial activity against methicillin-resistant Staphylococcus aureus 1 measured after overnight incubation by broth double-dilution method; procedure, shortened: as §1
Staphylococcus aureus [6] = test: Antibacterial activity against methicillin-resistant Staphylococcus aureus 2 measured after overnight incubation by broth double-dilution method; procedure, shortened: as §1
Staphylococcus aureus [7] = test: Antibacterial activity against methicillin-resistant Staphylococcus aureus BRS3 measured after overnight incubation by broth double-dilution method; procedure, shortened: as §1
Staphylococcus aureus [8] = test: Antibacterial activity against methicillin-resistant Staphylococcus aureus C1 measured after overnight incubation by broth double-dilution method; procedure, shortened: as §1
Staphylococcus aureus [9] = test: Antibacterial activity against methicillin-resistant Staphylococcus aureus C2 measured after overnight incubation by broth double-dilution method; procedure, shortened: as §1
Staphylococcus aureus [10] = test: Antibacterial activity against methicillin-resistant Staphylococcus aureus C7 measured after overnight incubation by broth double-dilution method; procedure, shortened: as §1
Staphylococcus aureus [11] = test: Antibacterial activity against methicillin-resistant Staphylococcus aureus C14 measured after overnight incubation by broth double-dilution method; procedure, shortened: as §1
Staphylococcus aureus [12] = test: Antibacterial activity against methicillin-resistant Staphylococcus aureus C16 measured after overnight incubation by broth double-dilution method; procedure, shortened: as §1
Staphylococcus aureus [13] = test: Antibacterial activity against methicillin-resistant Staphylococcus aureus C19 measured after overnight incubation by broth double-dilution method; procedure, shortened: as §1
Staphylococcus aureus [14] = test: Antibacterial activity against methicillin-resistant Staphylococcus aureus G1 measured after overnight incubation by broth double-dilution method; procedure, shortened: as §1
Staphylococcus aureus [15] = test: Antibacterial activity against methicillin-resistant Staphylococcus aureus G6 measured after overnight incubation by broth double-dilution method; procedure, shortened: as §1
Staphylococcus aureus [16] = test: Antibacterial activity against methicillin-resistant Staphylococcus aureus G12 measured after overnight incubation by broth double-dilution method; procedure, shortened: as §1
Staphylococcus aureus [17] = test: Antibacterial activity against methicillin-resistant Staphylococcus aureus G14 measured after overnight incubation by broth double-dilution method; procedure, shortened: as §1
Staphylococcus aureus [18] = test: Antibacterial activity against methicillin-resistant Staphylococcus aureus NRS4 measured after overnight incubation by broth double-dilution method; procedure, shortened: as §1
Staphylococcus aureus [19] = test: Antibacterial activity against methicillin-resistant Staphylococcus aureus NRS51 measured after overnight incubation by broth double-dilution method; procedure, shortened: as §1
Staphylococcus aureus [20] = test: Antibacterial activity against methicillin-resistant Staphylococcus aureus NRS77 measured after overnight incubation by broth double-dilution method; procedure, shortened: as §1
Staphylococcus aureus [21] = test: Antibacterial activity against methicillin-resistant Staphylococcus aureus S14 measured after overnight incubation by broth double-dilution method; procedure, shortened: as §1
Staphylococcus aureus [22] = test: Antibacterial activity against methicillin-resistant Staphylococcus aureus S17 measured after overnight incubation by broth double-dilution method; procedure, shortened: as §1
Staphylococcus aureus [23] = test: Antibacterial activity against methicillin-resistant Staphylococcus aureus S22 measured after overnight incubation by broth double-dilution method; procedure, shortened: as §1
Staphylococcus aureus [24] = test: Antibacterial activity against methicillin-resistant Staphylococcus aureus S24 measured after overnight incubation by broth double-dilution method; procedure, shortened: as §1
Staphylococcus aureus [25] = test: Antibacterial activity against methicillin-resistant Staphylococcus aureus USA100 measured after overnight incubation by broth double-dilution method; procedure, shortened: as §1
Staphylococcus aureus [26] = test: Antibacterial activity against methicillin-resistant Staphylococcus aureus USA200 measured after overnight incubation by broth double-dilution method; procedure, shortened: as §1
Staphylococcus aureus [27] = test: Antibacterial activity against methicillin-resistant Staphylococcus aureus USA300 measured after overnight incubation by broth double-dilution method; procedure, shortened: as §1
Staphylococcus aureus [28] = test: Antibacterial activity against methicillin-resistant Staphylococcus aureus USA600 measured after overnight incubation by broth double-dilution method; procedure, shortened: as §1
[29] = test system: Staphylococcus epidermidis; test: Antibacterial activity against Staphylococcus epidermidis ATCC 35984 measured after overnight incubation by broth double-dilution method; details: RP62A
Procedure, shortened: (§2)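 MIC by broth double-dilution in Mueller-Hinton medium. Re-testing at the time-kill inoculum used 1×10^6 CFU/mL.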

Enterococcus faecalis [30] = test: Antibacterial activity against Enterococcus faecalis ATCC 29212 measured after overnight incubation by broth double-dilution method; procedure, shortened: as §2
Enterococcus faecalis [31] = test: Antibacterial activity against Enterococcus faecalis ATCC 49533 measured after overnight incubation by broth double-dilution method; procedure, shortened: as §2
Enterococcus faecium = test: Antibacterial activity against Enterococcus faecium BM4105-RF measured after overnight incubation by broth double-dilution method; procedure, shortened: as §1
Enterococcus = test: Antibacterial activity against Vancomycin-resistant Enterococcus measured after overnight incubation by broth double-dilution method; procedure, shortened: as §1
Listeria monocytogenes = test: Antibacterial activity against Listeria monocytogenes ATCC 19115 measured after overnight incubation by broth double-dilution method; procedure, shortened: as §2
[32] = test system: Mycolicibacterium smegmatis; test: Antibacterial activity against Mycobacterium smegmatis MC2-155 measured after overnight incubation by broth double-dilution method; details: str. MC2 155; procedure, shortened: as §1

Row | SMILES | MIC (Staphylococcus aureus [1]) [µg/mL] | MIC (Staphylococcus aureus [2]) [µg/mL] | MIC (Staphylococcus aureus [3]) [µg/mL] | MIC (Staphylococcus aureus [4]) [µg/mL] | MIC (Staphylococcus aureus [5]) [µg/mL] | MIC (Staphylococcus aureus [6]) [µg/mL] | MIC (Staphylococcus aureus [7]) [µg/mL] | MIC (Staphylococcus aureus [8]) [µg/mL] | MIC (Staphylococcus aureus [9]) [µg/mL] | MIC (Staphylococcus aureus [10]) [µg/mL] | MIC (Staphylococcus aureus [11]) [µg/mL] | MIC (Staphylococcus aureus [12]) [µg/mL] | MIC (Staphylococcus aureus [13]) [µg/mL] | MIC (Staphylococcus aureus [14]) [µg/mL] | MIC (Staphylococcus aureus [15]) [µg/mL] | MIC (Staphylococcus aureus [16]) [µg/mL] | MIC (Staphylococcus aureus [17]) [µg/mL] | MIC (Staphylococcus aureus [18]) [µg/mL] | MIC (Staphylococcus aureus [19]) [µg/mL] | MIC (Staphylococcus aureus [20]) [µg/mL] | other results
1 | Cc1cc(C)cc(-n2sc3ccccc3c2=O)c1 | 7.8 (≈ 30.5 µM) | 7.8 (≈ 30.5 µM) | 3.9 (≈ 15.3 µM) | 1 (≈ 3.92 µM) | 7.8 (≈ 30.5 µM) | 7.8 (≈ 30.5 µM) | 7.8 (≈ 30.5 µM) | 3.9 (≈ 15.3 µM) | 3.9 (≈ 15.3 µM) | 3.9 (≈ 15.3 µM) | 15.6 (≈ 61.1 µM) | 7.8 (≈ 30.5 µM) | 7.8 (≈ 30.5 µM) | 7.8 (≈ 30.5 µM) | 7.8 (≈ 30.5 µM) | 7.8 (≈ 30.5 µM) | 3.9 (≈ 15.3 µM) | 7.8 (≈ 30.5 µM) | 7.8 (≈ 30.5 µM) | 7.8 (≈ 30.5 µM) | MIC (Staphylococcus aureus [21]): ≤ 0.25 µg/mL; MIC (Staphylococcus aureus [22]): 3.9 µg/mL (≈ 15.3 µM); MIC (Staphylococcus aureus [23]): 3.9 µg/mL (≈ 15.3 µM); MIC (Staphylococcus aureus [24]): 7.8 µg/mL (≈ 30.5 µM); MIC (Staphylococcus aureus [25]): 3.9 µg/mL (≈ 15.3 µM); MIC (Staphylococcus aureus [26]): 7.8 µg/mL (≈ 30.5 µM); MIC (Staphylococcus aureus [27]): 7.8 µg/mL (≈ 30.5 µM); MIC (Staphylococcus aureus [28]): 7.8 µg/mL (≈ 30.5 µM); MIC [29]: 3.9 µg/mL (≈ 15.3 µM); MIC (Enterococcus faecalis [30]): 15.6 µg/mL (≈ 61.1 µM); MIC (Enterococcus faecalis [31]): 15.6 µg/mL (≈ 61.1 µM); MIC (Enterococcus faecium): 15.6 µg/mL (≈ 61.1 µM); MIC (Enterococcus): 3.9 µg/mL (≈ 15.3 µM); MIC (Listeria monocytogenes): 7.8 µg/mL (≈ 30.5 µM); MIC [32]: 3.9 µg/mL (≈ 15.3 µM)
2 | CC(C)CCn1sc2ccccc2c1=O | 3.9 (≈ 17.6 µM) | > 125 | 3.9 (≈ 17.6 µM) | > 125 | 3.9 (≈ 17.6 µM) | 7.8 (≈ 35.2 µM) | 3.9 (≈ 17.6 µM) | 3.9 (≈ 17.6 µM) | 3.9 (≈ 17.6 µM) | 3.9 (≈ 17.6 µM) | 3.9 (≈ 17.6 µM) | 7.8 (≈ 35.2 µM) | 3.9 (≈ 17.6 µM) | 2 (≈ 9.04 µM) | 3.9 (≈ 17.6 µM) | 3.9 (≈ 17.6 µM) | 7.8 (≈ 35.2 µM) | 3.9 (≈ 17.6 µM) | 7.8 (≈ 35.2 µM) | 3.9 (≈ 17.6 µM) | MIC (Staphylococcus aureus [21]): 1 µg/mL (≈ 4.52 µM); MIC (Staphylococcus aureus [22]): 3.9 µg/mL (≈ 17.6 µM); MIC (Staphylococcus aureus [23]): 7.8 µg/mL (≈ 35.2 µM); MIC (Staphylococcus aureus [24]): 3.9 µg/mL (≈ 17.6 µM); MIC (Staphylococcus aureus [25]): 7.8 µg/mL (≈ 35.2 µM); MIC (Staphylococcus aureus [26]): 7.8 µg/mL (≈ 35.2 µM); MIC (Staphylococcus aureus [27]): 7.8 µg/mL (≈ 35.2 µM); MIC (Staphylococcus aureus [28]): 7.8 µg/mL (≈ 35.2 µM); MIC [29]: 3.9 µg/mL (≈ 17.6 µM); MIC (Enterococcus faecalis [30]): 7.8 µg/mL (≈ 35.2 µM); MIC (Enterococcus faecalis [31]): 15.6 µg/mL (≈ 70.5 µM); MIC (Enterococcus faecium): 7.8 µg/mL (≈ 35.2 µM); MIC (Enterococcus): 2 µg/mL (≈ 9.04 µM); MIC (Listeria monocytogenes): > 125 µg/mL; MIC [32]: 3.9 µg/mL (≈ 17.6 µM)
